Test results from ChEMBL document CHEMBL4325897, “Discovery, synthesis of novel fusidic acid derivatives possessed amino-terminal groups at the 3-hydroxyl position with anticancer activity” (Eur J Med Chem, 2019).
Values after ≈ are worked out from the molar mass of the structure shown.

Experiments:
[1] = test system: HeLa; assay: Cytotoxicity against human HeLa cells assessed as cell viability at 5 uM after 72 hrs by MTT assay relative to control; format: functional; settings: read-out: Activity
Summary of the method: (§1)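 Cells grown in DMEM with 10% heat-inactivated FCS and penicillin/streptomycin at 37 °C, 5% CO2, and used in log phase. Seeded in 96-well plates and exposed to compounds at 5 μM and 1.5 μM for 72 h. MTT added, formazan dissolved in DMSO, OD read at 570 nm, and survival rate calculated. Average of at least three independent experiments.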

[2] = test system: U-87 MG; assay: Cytotoxicity against human U87 cells assessed as cell viability at 1.5 uM after 72 hrs by MTT assay relative to control; format: functional, U-87MG ATCC; settings: read-out: Activity; summary of the method: as §1
[3] = test system: MKN-45; assay: Cytotoxicity against human MKN45 cells assessed as cell viability at 5 uM after 72 hrs by MTT assay relative to control; format: functional; settings: MKN-45, 72 h, read-out: Activity; summary of the method: as §1
[4] = test system: MKN-45; assay: Cytotoxicity against human MKN45 cells assessed as cell viability at 1.5 uM after 72 hrs by MTT assay relative to control; format: functional; settings: MKN-45, 72 h, read-out: Activity; summary of the method: as §1
[5] = Cytotoxicity against human KBV cells assessed as cell viability at 5 uM after 72 hrs by MTT assay relative to control; format: functional; settings: read-out: Activity; summary of the method: as §1
[6] = Cytotoxicity against human KBV cells assessed as cell viability at 1.5 uM after 72 hrs by MTT assay relative to control; format: functional; settings: read-out: Activity; summary of the method: as §1
[7] = test system: HeLa; assay: Cytotoxicity against human HeLa cells assessed as cell viability at 1.5 uM after 72 hrs by MTT assay relative to control; format: functional; settings: read-out: Activity; summary of the method: as §1
[8] = test system: U-87 MG; assay: Cytotoxicity against human U87 cells assessed as cell viability at 5 uM after 72 hrs by MTT assay relative to control; format: functional, U-87MG ATCC; settings: read-out: Activity; summary of the method: as §1
[9] = Cytotoxicity against HEK293 cells assessed as reduction in cell viability after 72 hrs by MTT assay; format: cell-based; settings: human
[10] = test system: Staphylococcus aureus; assay: Antibacterial activity against Staphylococcus aureus; format: functional

SMILES | viability at 5 µM [1] [%] | viability at 1.5 µM [2] [%] | viability at 5 µM [3] [%] | viability at 1.5 µM [4] [%] | viability at 5 µM [5] [%] | viability at 1.5 µM [6] [%] | viability at 1.5 µM [7] [%] | viability at 5 µM [8] [%] | CC50 at 72 h [9] [µg/mL] | MIC [10] [µg/mL]
CC(=O)O[C@H]1C[C@@]2(C)[C@@H](C[C@@H](O)[C@H]3[C@@]4(C)CC[C@@H](OC(=O)[C@@H](N)CCCCN)[C@@H](C)[C@@H]4CC[C@@]32C)/C1=C(\CCC=C(C)C)C(=O)OCc1ccccc1 | 8 | 105 | 8 | 91 | 18 | 99 | 101 | 9 | – | –
CC(=O)O[C@H]1C[C@@]2(C)[C@@H](C[C@@H](O)[C@H]3[C@@]4(C)CC[C@@H](OC(=O)c5ccccc5C(=O)N5CCN(C)CC5)[C@@H](C)[C@@H]4CC[C@@]32C)/C1=C(\CCC=C(C)C)C(=O)OCc1ccccc1 | 73 | 86 | 99 | 104 | 75 | 89 | 83 | 77 | – | –
CC(=O)O[C@H]1C[C@@]2(C)[C@@H](C[C@@H](O)[C@H]3[C@@]4(C)CC[C@@H](OC(=O)CCC(=O)N5CCOCC5)[C@@H](C)[C@@H]4CC[C@@]32C)/C1=C(\CCC=C(C)C)C(=O)OCc1ccccc1 | 64 | 91 | 78 | 82 | 66 | 78 | 76 | 93 | – | –
CC(=O)O[C@H]1C[C@@]2(C)[C@@H](C[C@@H](O)[C@H]3[C@@]4(C)CC[C@@H](OC(=O)c5ccccc5C(=O)n5ccnc5)[C@@H](C)[C@@H]4CC[C@@]32C)/C1=C(\CCC=C(C)C)C(=O)OCc1ccccc1 | 63 | 85 | 92 | 103 | 69 | 81 | 84 | 77 | – | –
CC(=O)O[C@H]1C[C@@]2(C)[C@@H](C[C@@H](O)[C@H]3[C@@]4(C)CC[C@@H](OC(=O)c5nccnc5C(=O)O)[C@@H](C)[C@@H]4CC[C@@]32C)/C1=C(\CCC=C(C)C)C(=O)OCc1ccccc1 | 69 | 88 | 87 | 95 | 108 | 86 | 76 | 90 | – | –
CC(=O)O[C@H]1C[C@@]2(C)[C@@H](C[C@@H](O)[C@H]3[C@@]4(C)CC[C@@H](OC(=O)C(C)N)[C@@H](C)[C@@H]4CC[C@@]32C)/C1=C(\CCC=C(C)C)C(=O)OCc1ccccc1 (stereo partly specified) | 23 | 95 | 91 | 96 | 15 | 95 | 102 | 33 | – | –
CC(=O)O[C@H]1C[C@@]2(C)[C@@H](C[C@@H](O)[C@H]3[C@@]4(C)CC[C@@H](OC(=O)CN)[C@@H](C)[C@@H]4CC[C@@]32C)/C1=C(\CCC=C(C)C)C(=O)OCc1ccccc1 | 96 | 94 | 93 | 95 | 28 | 97 | 100 | 41 | 10.8 (≈ 16.3 µM) | > 32
CC(=O)O[C@H]1C[C@@]2(C)[C@@H](C[C@@H](O)[C@H]3[C@@]4(C)CC[C@@H](OC(=O)CCC(=O)N5CCN(C)CC5)[C@@H](C)[C@@H]4CC[C@@]32C)/C1=C(\CCC=C(C)C)C(=O)OCc1ccccc1 | 47 | 87 | 75 | 81 | 71 | 82 | 70 | 88 | – | –
